Results: ChEMBL document CHEMBL1153580, “Synthesis and pharmacological investigation of 3-(substituted 1-phenylethanone)-4-(substituted phenyl)-1, 2, 3, 4-tetrahydropyrimidine-5-carboxylates” (Eur J Med Chem, 2009)

Key:
Rattus norvegicus [1] = assay: Antihypertensive activity in Norwegian albino rat assessed as inhibition of DOCA salt-induced systolic blood pressure at 10 mg/kg, po after 60 mins by non-invasive tail-cuff method; assay type: functional; settings: Artery, 1 h
In short: (§1)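 Male rats (200–250 g), uninephrectomized under pentobarbital (50 mg/kg i.p.); one week later DOCA s.c. 30–50 mg/kg/week, with 1% w/v NaCl in drinking water. Groups of six, trained in restrainer, tail warmed at 33–34 °C. Compound in 0.5% CMC, 10 mg/kg orally. Systolic pressure read by tail-cuff before dosing and from 1 h after; three readings averaged. ANOVA.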

Rattus norvegicus [2] = assay: Antiinflammatory activity in Norwegian albino rat assessed as inhibition of carrageenan-induced paw edema at 100 mg/kg, po after administered 60 mins prior to carrageenan-challenge measured after 1 hr; assay type: functional
In short: (§2)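 Compound given orally as 100 mg/kg suspension in 0.5% CMC. 60 min later, carrageenan injected sub-plantar into the left hind paw. Paw volume measured within 30 s of injection, then at 1–5 h. % inhibition = [1−(Dt/Dc)]×100, where Dt and Dc are mean relative paw-volume changes in test and control. ANOVA.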

Rattus norvegicus [3] = assay: Antihypertensive activity in Norwegian albino rat assessed as inhibition of DOCA salt-induced systolic blood pressure at 10 mg/kg, po after 420 mins by non-invasive tail-cuff method; assay type: functional; settings: Artery, 7 h; in short: as §1
Rattus norvegicus [4] = assay: Antihypertensive activity in Norwegian albino rat assessed as inhibition of DOCA salt-induced systolic blood pressure at 10 mg/kg, po after 480 mins by non-invasive tail-cuff method; assay type: functional; settings: Artery, 8 h; in short: as §1
Rattus norvegicus [5] = assay: Antihypertensive activity in Norwegian albino rat assessed as inhibition of DOCA salt-induced diastolic blood pressure at 10 mg/kg, po after 30 mins by invasive carotid artery cannulation method; assay type: functional; settings: 0.5 h
In short: (§3)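 Male rats (200–250 g), uninephrectomized and given DOCA s.c. (30–50 mg/kg/week) with 1% NaCl drinking water. Anesthetized with pentobarbital (35 mg/kg i.p.); left carotid artery cannulated and exteriorized. After recovery and a baseline reading, compound given orally by feeding needle. Diastolic pressure recorded via transducer at 15, 30, 60, 120 and 180 min. Mean ± S.E.M.; repeated-measures ANOVA.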

Rattus norvegicus [6] = assay: Antihypertensive activity in Norwegian albino rat assessed as inhibition of DOCA salt-induced diastolic blood pressure at 10 mg/kg, po after 120 mins by invasive carotid artery cannulation method; assay type: functional; settings: 2 h; in short: as §3
Rattus norvegicus [7] = assay: Antihypertensive activity in Norwegian albino rat assessed as inhibition of DOCA salt-induced systolic blood pressure at 10 mg/kg, po after 300 mins by non-invasive tail-cuff method; assay type: functional; settings: Artery, 5 h; in short: as §1
Mus musculus = assay: Analgesic activity against acetic acid-induced writhing in Swiss albino mouse assessed as protection at 20 mg/kg, po; assay type: functional
In short: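 Swiss albino mice (25–30 g), six per group, habituated 30 min individually in the test cage. Compound in 1% CMC given p.o. at 20 mg/kg. 1 h later, acetic acid injected i.p.; writhes (arching of back, body elongation, hind-limb extension) counted 5–15 min after injection. % inhibition = (n−n′)/n×100, where n and n′ are mean writhes in control and test.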

Rattus norvegicus [8] = assay: Antiinflammatory activity in Norwegian albino rat assessed as inhibition of carrageenan-induced paw edema at 100 mg/kg, po after administered 60 mins prior to carrageenan-challenge measured after 5 hrs; assay type: functional; in short: as §2
Rattus norvegicus [9] = assay: Antihypertensive activity in Norwegian albino rat assessed as inhibition of DOCA salt-induced diastolic blood pressure at 10 mg/kg, po after 180 mins by invasive carotid artery cannulation method; assay type: functional; settings: 3 h; in short: as §3
Rattus norvegicus [10] = assay: Antihypertensive activity in Norwegian albino rat assessed as inhibition of DOCA salt-induced systolic blood pressure at 10 mg/kg, po after 180 mins by non-invasive tail-cuff method; assay type: functional; settings: Artery, 3 h; in short: as §1
Rattus norvegicus [11] = assay: Antihypertensive activity in Norwegian albino rat assessed as inhibition of DOCA salt-induced diastolic blood pressure at 10 mg/kg, po after 15 mins by invasive carotid artery cannulation method; assay type: functional; settings: 0.25 h; in short: as §3
Rattus norvegicus [12] = assay: Antihypertensive activity in Norwegian albino rat assessed as inhibition of DOCA salt-induced systolic blood pressure at 10 mg/kg, po after 240 mins by non-invasive tail-cuff method; assay type: functional; settings: Artery, 4 h; in short: as §1
Rattus norvegicus [13] = assay: Antihypertensive activity in Norwegian albino rat assessed as inhibition of DOCA salt-induced systolic blood pressure at 10 mg/kg, po after 15 mins by non-invasive tail-cuff method; assay type: functional; settings: Artery, 0.25 h
Rattus norvegicus [14] = assay: Antihypertensive activity in Norwegian albino rat assessed as inhibition of DOCA salt-induced diastolic blood pressure at 10 mg/kg, po after 60 mins by invasive carotid artery cannulation method; assay type: functional; settings: 1 h; in short: as §3
Rattus norvegicus [15] = assay: Antihypertensive activity in Norwegian albino rat assessed as inhibition of DOCA salt-induced systolic blood pressure at 10 mg/kg, po after 30 mins by non-invasive tail-cuff method; assay type: functional; settings: Artery, 0.5 h
Rattus norvegicus [16] = assay: Antihypertensive activity in Norwegian albino rat assessed as inhibition of DOCA salt-induced systolic blood pressure at 10 mg/kg, po after 120 mins by non-invasive tail-cuff method; assay type: functional; settings: Artery, 2 h; in short: as §1
Rattus norvegicus [17] = assay: Antihypertensive activity in Norwegian albino rat assessed as inhibition of DOCA salt-induced systolic blood pressure at 10 mg/kg, po after 360 mins by non-invasive tail-cuff method; assay type: functional; settings: Artery, 6 h; in short: as §1
Rattus norvegicus [18] = assay: Antihypertensive activity in Norwegian albino rat assessed as inhibition of DOCA salt-induced diastolic blood pressure at 10 mg/kg, po after 240 mins by invasive carotid artery cannulation method; assay type: functional; settings: 4 h
Rattus norvegicus [19] = assay: Antiinflammatory activity in Norwegian albino rat assessed as inhibition of carrageenan-induced paw edema at 100 mg/kg, po after administered 60 mins prior to carrageenan-challenge measured after 3 hrs; assay type: functional; in short: as §2
Rattus norvegicus [20] = assay: Gastrointestinal toxicity in albino rat assessed as ulcerogenic index at 50 mg/kg, po; assay type: organism-based; design: dose 50 mg/kg, route oral; settings: in vivo
In short: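 Albino rats (150–200 g), six per group, food but not water withheld 24 h. Compound given p.o. at 50 mg/kg; controls received 1% methyl cellulose. Rats fed 17 h, then killed; stomach opened along greater curvature and examined under 4× magnifier. Lesions scored as large (>2 mm), small (1–2 mm) or punctiform (<1 mm). Severity index = treated mean score minus control mean score.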

SMILES	inhibition in vivo at 10 mg/kg (Rattus norvegicus [1]) [%]	inhibition in vivo at 100 mg/kg (Rattus norvegicus [2]) [%]	inhibition in vivo at 10 mg/kg (Rattus norvegicus [3]) [%]	inhibition in vivo at 10 mg/kg (Rattus norvegicus [4]) [%]	inhibition in vivo at 10 mg/kg (Rattus norvegicus [5]) [%]	inhibition in vivo at 10 mg/kg (Rattus norvegicus [6]) [%]	inhibition in vivo at 10 mg/kg (Rattus norvegicus [7]) [%]	Activity (Mus musculus) [%]	inhibition in vivo at 100 mg/kg (Rattus norvegicus [8]) [%]	inhibition in vivo at 10 mg/kg (Rattus norvegicus [9]) [%]	inhibition in vivo at 10 mg/kg (Rattus norvegicus [10]) [%]	inhibition in vivo at 10 mg/kg (Rattus norvegicus [11]) [%]	inhibition in vivo at 10 mg/kg (Rattus norvegicus [12]) [%]	inhibition in vivo at 10 mg/kg (Rattus norvegicus [13]) [%]	inhibition in vivo at 10 mg/kg (Rattus norvegicus [14]) [%]	inhibition in vivo at 10 mg/kg (Rattus norvegicus [15]) [%]	inhibition in vivo at 10 mg/kg (Rattus norvegicus [16]) [%]	inhibition in vivo at 10 mg/kg (Rattus norvegicus [17]) [%]	inhibition in vivo at 10 mg/kg (Rattus norvegicus [18]) [%]	inhibition in vivo at 100 mg/kg (Rattus norvegicus [19]) [%]	further results
CCOC(=O)C1=C(C)NC(OC)N(CC(=O)c2ccc(OC)cc2)C1c1ccc(OC)cc1 (stereo not drawn)	15.1	37.7	46.5	48.6	12.1	31.1	40.1	51.33	47.2	39.4	27.8	3.33	36	1.57	23.5	6.58	21.6	41.9	48.8	39.8	UI (Rattus norvegicus [20]): 0.2
CCOC(=O)C1=C(C)NC(OC)N(CC(=O)c2ccc(Cl)cc2)C1c1ccc(OC)cc1 (stereo not drawn)	18.2	37.8	49.4	51.9	10.1	30.1	41.4	49.56	42	37.9	28	1.79	36	1.57	23.5	6.58	23.8	42.9	47.7	39.5	UI (Rattus norvegicus [20]): 0.45
CCOC(=O)C1=C(C)NC(OC)N(CC(=O)c2ccccc2)C1c1ccc(OC)cc1 (stereo not drawn)	13.7	38.8	45	45.9	10.6	30.9	41.4	59.76	52.6	37.9	28	2.3	36	1.57	22.9	6.58	20.4	42.9	48.2	40.5	UI (Rattus norvegicus [20]): 0.75
